Assay outcomes: PubChem BioAssay, Broad Institute
In the library only some 3% were active in any assay of this set; here they are far more common.
Cneo AK release: causes C. neoformans cell lysis. lysis activity, % at 15 µM. actives 0.2% (n = 360,000). adenylate kinase release luminescence, 4 h; normalised: neutral wells 0, clomiphene wells 100;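 active means mean lysis activity across replicates of at least 80%, whatever share of replicates individually reach that level; inactive means mean lysis activity below 80%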
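Assay system: C. neoformans cells. Amount: yeast cell density of 5 × 10^6 cells/mL. Technique: AK luminescence. Buffer or medium: YPD. Times: static 4 h at 37 °C with compound, 1 h detection. Dosing: single-point compound dose. Read-out: lysis from increased AK signal.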
Ecoli rRNA inh: selective bacterial rRNA inhibition in E. coli; E. coli WT GFP vs humanized-ribosome RFP mutants, fluorescence, 24 h; active compounds read low; DMSO median 0, no signal -100; GFP signal change (wild-type ribosome), % (test concentration not listed); actives 1.6% (n = 350,000); AID 720706;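 active means significant combined selectivity score with lowered wild-type GFP, culture density cut under 30%, mutant RFP and density less affected; inactive means any of these conditions unmet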
PGC1a acetyl inh: modulators of PGC1a acetylation; U2OS PGC1a acetylation, AlphaScreen anti-acetyl-lysine; with virally co-expressed GCN5 acetyltransferase; inhibition, % at 15.6 µM; actives 0.17% (n = 350,000);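 active means every replicate shows inhibition of at least 40%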;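 further: 0% = neutral control wells and 100% = positive control wells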
S100A4 inh HTS: inhibitors of human S100A4 binding to myosin IIA peptide. S100A4/TAMRA-MyoIIA peptide fluorescence polarization. inhibition, % at 10.7 µM. actives 0.14% (n = 360,000);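 active means mean inhibition of at least 70% across replicates, with every replicate also reaching that level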
Target sequence (P26447 whole entry, looked up): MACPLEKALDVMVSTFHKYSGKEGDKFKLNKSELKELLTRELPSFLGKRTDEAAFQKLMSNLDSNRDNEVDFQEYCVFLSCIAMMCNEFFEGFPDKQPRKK
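Test system: S100A4 monomer protein; Medium: HEPES pH 7.2 with CaCl2, KCl, NaCl, DTT, Triton; Probe or stimulus: TAMRA-labelled myosin IIA heavy-chain peptide probe, 5 nM; Doses: one dose per compound; Times: polarization read 5 min after assay mix addition, stable 5–60 min; Benchmarks: neutral control DMSO, positive control TFP.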
SIRT5 block: inhibitors of human sirtuin-5 desuccinylase; Q9NXA8; Purified SirT5, succinyl-peptide AMC, trypsin-coupled fluorescence; inhibition, % at 15 µM; actives 1.1% (n = 330,000); in the data active means inhibition above about 15%
Target sequence (Q9NXA8 whole entry, looked up): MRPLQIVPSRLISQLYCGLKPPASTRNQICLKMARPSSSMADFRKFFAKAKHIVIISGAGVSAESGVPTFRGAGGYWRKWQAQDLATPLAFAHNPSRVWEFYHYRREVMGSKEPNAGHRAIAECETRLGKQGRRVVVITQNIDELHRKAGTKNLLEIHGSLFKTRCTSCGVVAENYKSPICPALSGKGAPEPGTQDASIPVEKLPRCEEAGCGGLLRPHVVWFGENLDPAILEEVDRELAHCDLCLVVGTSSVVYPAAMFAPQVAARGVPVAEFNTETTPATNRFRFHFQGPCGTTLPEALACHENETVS
C2C12 statin: suppression of simvastatin myotoxicity; C2C12 myotubes + simvastatin, ATP luminescence, 48 h; scaled: DMSO 0, geranylgeraniol control 100; rescue of ATP level, % at 7.49 µM; actives 0.78% (n = 330,000); AID 602340;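 active means mean ATP rescue above about 67%, or every replicate alone reaching that limit, limit read from the data, passing the limit was not always enough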;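 further: myotubes were challenged with 10 µM simvastatin during compound exposure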
* marks the source's active call; other numbers are inactive results; / = no result given.

SMILES	Cneo AK release	Ecoli rRNA inh	PGC1a acetyl inh	S100A4 inh HTS	SIRT5 block	C2C12 statin
COc1ccc(NC(=O)N(C)C[C@H]2OCCCC[C@H](C)Oc3ccc(NC(=O)CCCN(C)C)cc3C(=O)N([C@@H](C)CO)C[C@H]2C)cc1	-0.5	-1.2	3.9	17.4	-1.0	/
CNC[C@H]1OCCCC[C@H](C)Oc2ccc(NS(=O)(=O)c3ccccc3)cc2C(=O)N([C@@H](C)CO)C[C@@H]1C	/	5.7	-3.1	/	/	-52.0
CC1(C)CC(=O)C=C(NCc2ccco2)C1	/	/	40.3*	/	/	/
C[C@@H]1CCCCO[C@@H](CN(C)Cc2ccc(C(F)(F)F)cc2)[C@H](C)CN([C@@H](C)CO)C(=O)c2cc(NC(=O)Nc3ccc4c(c3)OCO4)ccc2O1	-0.8	2.5	3.8	4.8	-1.5	/
COCC(=O)N1[C@H](CO)[C@@H](c2ccccc2)[C@@H]1CNC(=O)c1ccccn1	39.9	0.4	11.2	7.7	15.1*	5.3
Cn1c(N)c(C(=O)COC(=O)Cc2ccc(Cl)c(Cl)c2)c(=O)n(C)c1=O	-4.6	-34.9*	-2.4	-0.4	0.5	0.5
CO[C@H]1CN(C)C(=O)c2ccc(NS(=O)(=O)c3ccccc3C)cc2OC[C@H](C)N(C)C[C@@H]1C	/	-0.7	1.9	-10.9	-0.1	/
O=C(C[C@H]1CC[C@@H]2[C@H](COC[C@H](O)CN2Cc2cccc(Cl)c2)O1)NCC1CCCCC1	0.8	-35.3	-5.8	/	/	9.5
COc1ccccc1CNC(=O)C[C@H]1C=C[C@@H](NC(=O)CN(C)C)[C@H](CO)O1	-4.4	3.4	-4.6	-34.0	3.2	-2.8
Cc1ccc(C(=O)N2CCN(Cc3ccc4c(c3)OCO4)CC2)cc1S(=O)(=O)N1CCOCC1	/	0.3	-2.2	-0.4	16.0*	/
CCOC(=O)c1c(NC(C)=O)sc(C(=O)NC2CCCC2)c1C	2.1	6.9	7.5	-14.4	-10.4	9.1
COc1cc(/C=N/N2CCN(Cc3ccc(Cl)cc3)CC2)cc(Br)c1O	8.7	-14.8	-7.5	2.0	18.4*	4.0
CCN(C(=O)c1nn(-c2ccc(OC)cc2)c(=O)c2c1c1ccccc1n2C)c1ccc(OC)cc1	-2.0	11.7	10.4	8.4	1.4	107.2*
CSc1ncc(S(=O)(=O)c2ccccc2)c(=O)[nH]1	/	-12.4	-9.8	-3.1	20.3*	/
C[C@H]1CN([C@@H](C)CO)C(=O)c2cc(NS(=O)(=O)c3ccc(F)cc3)ccc2O[C@H]1CN(C)C(=O)Nc1ccc(C(F)(F)F)cc1	-2.2	0.3	3.3	7.8	1.7	-4.3
CC1CCCC(NC(=O)CSc2ccc(F)cc2)C1C (centres undefined)	-1.4	8.0	1.7	-8.8	-5.3	-3.4
Cc1ccc(S(=O)(=O)OCC(=O)Nc2ccc(C(=O)O)c(O)c2)cc1	/	/	2.1	-1.0	53.4*	/
O/N=C/c1ccccc1Oc1ccc(Cl)cc1	/	-29.6	/	-1.0	-2.4	/
COC(=O)[C@@]1(C)[C@H]2C(=O)N(Cc3ccccc3)C(=O)[C@H]2[C@H]2CN=C(SCc3ccc(Cl)cc3)N21	1.0	-21.1*	1.3	-6.9	-2.7	-5.8
O=C(Nc1cccc(Cl)c1)N1C[C@H]2[C@@H](c3ccccc31)[C@H](CO)N2C(=O)c1ccncc1	-3.0	-17.5	0.2	3.9	-0.6	5.5
O=C(NCCc1ccccc1)c1ccc([N+](=O)[O-])cc1	5.5	/	2.4	/	/	0.8
c1ccc(Cc2cnc(N3CCN(Cc4cccc(-c5ccsc5)n4)CC3)nc2)cc1	/	-35.9*	/	-15.9	2.5	/
COc1cccc(NC(=O)N[C@@H]2CC[C@H](CC(=O)NCc3ccncn3)O[C@@H]2CO)c1	-2.2	2.4	4.2	3.6	-6.4	-5.8
Cc1ccnc(SCC(=O)N2CCCc3ccccc32)n1	0.0	-1.9	/	-11.4	-1.9	-2.8
COc1ccc(CN(C)C[C@@H]2OCCCC[C@H](C)Oc3ccc(NC(=O)c4ccccc4)cc3C(=O)N([C@@H](C)CO)C[C@H]2C)cc1	-0.8	-2.4	-13.0	9.2	0.3	/
SMILES	Cneo AK release	Ecoli rRNA inh	PGC1a acetyl inh	S100A4 inh HTS	SIRT5 block	C2C12 statin
COc1cc2c(cc1OC)CN(CC(=O)Nc1ccc(F)cc1F)CC2	-0.2	4.6	-10.2	-4.8	-1.0	4.1
CN(C)C(=O)CCc1ccc2c3c([nH]c2c1)[C@]1(C)[C@@H](C(=O)N2CCCCC2)C[C@H](CC(=O)NC(C)(C)C)C(=O)N1CC3	2.4	7.3	-4.2	-0.3	7.1	5.2
COCC(=O)N1CC(=O)N2[C@@H](CO)[C@H](c3ccc(-c4ccncc4)cc3)[C@@H]2C1	/	1.9	102.2*	5.5	-3.9	/
COCC(=O)Nc1ccc2c(c1)C(=O)N(C)[C@H]1CC[C@H](CC(=O)NCc3ccc(OC)cc3)O[C@H]1CO2	-3.2	0.7	-3.7	/	/	-3.4
CC(=O)Nc1sc2c(c1C#N)CCC(C)C2 (centres undefined)	-0.3	-30.3	8.1	-1.4	-4.5	111.1*
C[C@@H]1CN([C@H](C)CO)S(=O)(=O)c2ccc(-c3ccccc3)cc2O[C@@H]1CN(C)Cc1ccncc1	-5.7	-27.4	-5.9	6.3	7.9	-19.1
C/C(=N\O)c1cccc(Br)c1	/	-25.2*	/	9.2	-0.4	13.4
CCC(=O)N[C@@H]1C=C[C@H](CC(=O)NCCN2CCCCC2)O[C@@H]1CO	2.4	0.0	1.5	-0.7	-13.5	-2.3
O=C(CCN1C(=O)/C(=C/c2cccs2)SC1=S)Nc1ccc(O)cc1	3.0	-7.8	38.8	5.1	-0.9	-2.6
Cc1ccc(-n2nnnc2-c2ccccc2Br)cc1	0.3	-28.4*	4.7	0.6	-0.4	-2.2
C/C=C/c1ccc([C@H]2[C@@H](CO)N(C(C)=O)[C@H]2CN(C)C(=O)c2ccccn2)cc1	17.8	-1.2	1.3	1.7	-3.7	13.2
COc1ccc(CCNC(=O)COC(=O)CCC(=O)c2cccs2)cc1OC	11.7	4.5	-7.5	-5.4	/	1.0
O=C(NNc1nc2ccccc2s1)c1ccccc1F	6.5	-41.3*	2.5	-3.1	-2.5	24.9
O=C(N[C@H]1CC[C@H](CCn2cc(-c3ccccn3)nn2)O[C@H]1CO)c1ccc(F)cc1	83.1*	1.9	10.9	2.5	-5.7	-0.4
CCOc1ccc(-c2onc(C(F)(F)F)c2-c2cscn2)c(O)c1	-0.2	-43.0*	2.1	10.7	0.4	-6.8
O=C1C(=Cc2cccs2)Oc2ccccc21	-0.6	-18.9*	-19.9	-3.7	/	-3.8
O=C(C[C@@H]1C[C@@H]2c3cc(NC(=O)NC4CCCCC4)ccc3O[C@@H]2[C@H](CO)O1)NC1CCCCC1	/	-1.9	/	-14.3	/	/
C[C@H](CO)N1C[C@H](C)[C@@H](CN(C)S(=O)(=O)c2ccccc2)Oc2ccc(NC(=O)CCCCCC(=O)Nc3ccccc3N)cc2C1=O	/	-6.5	3.2	2.2	18.5*	/
Cc1ccc(-c2ccc3c(c2)O[C@H](CN(C)Cc2cccnc2)[C@H](C)CN([C@@H](C)CO)S3(=O)=O)cc1	9.2	-27.8	-28.3	-5.6	15.1*	-19.5
Cc1ccc(S(=O)(=O)NCC[C@@H]2CC[C@H](NC(=O)CCN3CCCCC3)[C@@H](CO)O2)cc1	-3.4	-0.7	5.8	8.4	17.2*	-1.9
